# Screening results deposited in PubChem BioAssay by The Scripps Research Institute Molecular Screening Center.
# 5HT1E ag = agonists of human 5-HT1E serotonin receptor; CHO 5-HT1E Ga15 NFAT-bla reporter, FRET; 0% DMSO wells, 100% control agonist wells; activation, % at 6 µM; 65,000 compounds, 0.69% hits; AID 574;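 active = activation above a set limit, the screen-wide mean activation plus 3 SD, cut at about 8.5% in these data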;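 note: 100% = positive control agonist at 1 µM giving full maximal response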
# S1P3 ag = agonists of human S1P3 receptor. Q99500. S1P3 NFAT-BLA reporter cells, agonism, FRET ratio; relative to 1 µM S1P, basal subtracted. activation, % at 4.5 µM. 60,000 compounds, 0.1% hits;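 active = activation above the screen-wide mean plus 3 SD, cut at about 4.5% in these data, passing the limit was not always enough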
#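 Assay system: stable CHO line with human S1P3, Gα16, NFAT-BLA reporter; Detection: FRET β-lactamase substrate fluorescence, excitation 405 nm, 460/535 nm emission ratio, background-subtracted; Read-out: percent activation versus median 1 µM S1P response, basal-subtracted, per plate; Incubation: cells plated overnight, compound 4 h 37 °C, substrate 2 h RT.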
# S1P1 ag pot = activates or potentiates agonism at human S1P1 receptor | S1P1 CRE-bla cells, forskolin, beta-lactamase FRET, potentiator mode; S1P1 agonist co-added at EC20, 2 nM; 100% = saturating reference agonist, 0% = basal | activation, % at 9.5 µM | 56,000 compounds, 0.57% hits;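 active = activation above a cutoff set at the mean activation of all tested compounds plus 3 SD, cut at about 54% in these data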;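 note: forskolin at 4 µM as EC80 and the EC20 agonist is SEW2871; 100% = SEW2871 at its EC100 plus forskolin at EC80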
# Target sequence (P21453 whole entry, looked up): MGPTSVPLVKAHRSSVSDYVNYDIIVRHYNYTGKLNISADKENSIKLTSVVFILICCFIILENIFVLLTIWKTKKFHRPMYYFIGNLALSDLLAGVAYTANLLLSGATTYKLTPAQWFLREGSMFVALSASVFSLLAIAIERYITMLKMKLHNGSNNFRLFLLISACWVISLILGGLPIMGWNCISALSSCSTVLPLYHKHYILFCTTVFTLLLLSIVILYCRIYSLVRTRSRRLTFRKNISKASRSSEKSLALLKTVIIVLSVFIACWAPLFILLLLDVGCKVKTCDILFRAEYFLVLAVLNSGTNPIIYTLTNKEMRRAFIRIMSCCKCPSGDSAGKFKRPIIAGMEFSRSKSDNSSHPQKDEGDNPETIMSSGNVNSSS
# 5HT1a ag = agonists of human 5-HT1a serotonin receptor. P08908. CHO 5-HT1a Ga15 NFAT-bla reporter, FRET ratio; 0% basal, 100% maximal reference agonist. activation, % at 10 µM. 65,000 compounds, 0.56% hits;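 active = activation above the screen-wide mean activation plus 3 SD, cut at about 19% in these data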;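 note: 0% = DMSO wells and 100% = 5-CT at EC100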
# 5HT1a antag = antagonists of human 5-HT1a serotonin receptor; CHO 5-HT1a Ga15 NFAT-bla reporter, antagonist mode; inhibition, % at 10 µM; 62,000 compounds, 0.68% hits; AID 612; P08908;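 active = inhibition above the mean of all tested compounds plus 3 SD, cut at about 43% in these data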;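 note: receptor stimulated by 5-CT agonist at 100 nM near EC80; beta-lactamase reporter measured by ratiometric fluorescence of a cleavable substrate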
# 5HT1E antag = blocks the human 5-HT1E serotonin receptor; P28566; CHO 5-HT1E Ga15 NFAT-bla reporter, FRET, antagonist; inhibition, % at 6 µM; 65,000 compounds, 0.99% hits;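 active = inhibition above a set limit, the mean inhibition across every tested compound plus 3 SD, cut at about 29% in these data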;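 note: signal is the 460 over 535 nm emission ratio of beta-lactamase substrate; 0% = agonist plus DMSO wells and 100% = wells without agonist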
# Starred values were filed as active, the others as inactive; . = no result given. In the library only some 3% were active in any assay of this set; here they are far more common.
SMILES,5HT1E ag,S1P3 ag,S1P1 ag pot,5HT1a ag,5HT1a antag,5HT1E antag
O=C(Cc1cccs1)N1CCCC(c2nc3c(nnn3Cc3cccc(Cl)c3)c(=O)[nH]2)C1 (centres undefined),-0.5,0.1,-28.5,1.2,-12.9,-7.2
COc1ccc(C(=O)C(CN2CCOCC2)c2ccccc2)cc1F (centres undefined),0.2,-1.3,80.4,-2.3,76.5*,38.6*
CSc1nc2ccc(Nc3nc(N4CCOCC4)nc(N4CCOCC4)n3)cc2s1,-0.9,-1.4,-34.7,0.1,12.3,32.8*
Cc1cc(=O)oc2cc(OCC(=O)N3c4ccccc4CC3C)ccc12 (centres undefined),0.1,-0.2,28.3,-0.7,23.8,33.2*
O=C(OC(C(=O)NCc1ccc2c(c1)OCO2)c1ccc(Cl)cc1)c1ccco1 (centres undefined),-0.6,-0.4,4.5,-2.6,5.7,4.9
COC(=O)c1cc(Nc2ncnc3c2cnn3-c2ccccc2)cc(C(=O)OC)c1,0.4,-1.1,-0.1,-3.7,-7.7,-5.0
Cn1c(=O)oc2cc(S(=O)(=O)Nc3cccc4c3CCCC4)ccc21,-0.4,-0.3,8.8,-2.0,11.4,2.4
CC(C)OC(=O)CSc1nc(N)c(C#N)c(-c2cccs2)c1C#N,-0.5,-2.5,59.2,0.1,-10.3,43.6*
COc1cccc(OCc2nc3c4cnn(-c5ccccc5)c4ncn3n2)c1,-0.1,-0.6,6.2,24.2*,-0.1,2.0
COc1cccc(CN(Cc2ccco2)C(c2ccc(F)cc2)c2nnnn2C(C)(C)C)c1 (centres undefined),-1.1,-1.7,-10.3,-2.8,45.7*,1.3
COc1ccc(C(=O)Nc2ccc(-c3ccc(C)o3)cc2)cc1S(=O)(=O)N1CCOCC1,0.2,-0.8,-0.3,-1.9,4.2,6.3
O=C(Nc1ccccc1)Nc1ccccn1,-1.1,-0.5,.,-1.7,4.7,-1.8
[O-][N+]1=C2CCC/C(=N\O)C2=NC12CCCCC2,0.2,-0.6,-9.4,-4.3,-9.0,-3.2
COC(=O)c1cc(OC)c(OC)cc1NC(=O)c1c(C)noc1C,0.3,0.5,-8.7,-3.8,-5.5,-16.8
CCC(C)(C)NC(=O)CN(CC1CCCO1)C(=O)CCC(=O)Nc1nccs1 (centres undefined),0.3,-0.3,3.0,-1.4,-0.6,-9.0
Cc1cc(C)cc(NC(=O)C2CCN(S(=O)(=O)c3c(C)n[nH]c3C)CC2)c1,-1.4,-1.7,6.5,-1.3,-3.8,3.1
CC12CCC(C(=O)N3CCc4ccccc43)(CC1=O)C2(C)C (centres undefined),-0.6,-1.2,6.3,-1.4,9.0,8.4
O=C(C1CCCN(S(=O)(=O)c2ccc(Br)s2)C1)N1CCCCCC1 (centres undefined),-1.1,.,.,36.6*,5.7,1.8
CCOc1cc(C)c(Cl)cc1S(=O)(=O)NCC1CCCO1 (centres undefined),-1.3,-0.7,11.7,0.2,12.2,31.0*
COc1cc(C)c(N)cc1C(C)C,23.4*,0.1,-8.8,0.6,-4.6,-4.9
O=c1c(C(c2nnnn2C2CCCCC2)N2CCCCC2)coc2ccc(Cl)cc12 (centres undefined),-0.3,-0.5,5.9,-3.6,7.9,9.7
CC(C)(C)n1nnnc1C(c1ccccc1F)N(Cc1ccco1)CC1CCCO1 (centres undefined),-0.5,-0.3,-4.3,-1.0,39.6,11.3
CCCC(=O)Nc1ccc(-c2nc3cc(C)ccc3o2)cc1,-0.2,-0.7,70.5*,0.3,7.4,-5.8
COCCn1cnnc1SCC(=O)Nc1ccccc1C(=O)Nc1ccc2c(c1)OCO2,0.2,-0.3,-7.5,-3.4,1.8,-2.5
Clc1ccc(CCNc2ncnc3nc[nH]c23)cc1,0.2,-1.6,85.1*,2.8,6.2,-2.9
SMILES,5HT1E ag,S1P3 ag,S1P1 ag pot,5HT1a ag,5HT1a antag,5HT1E antag
COC(=O)c1ccc2c(=O)sc(N3CCC(C(N)=O)CC3)nc2c1,-0.8,.,.,0.2,-8.6,4.7
O=C(O)C1CSCN1S(=O)(=O)c1cccc2nsnc12 (centres undefined),9.7*,-0.7,1.4,-0.8,.,-11.1
Cc1c(C(=O)OCCOC(C)C)[nH]c2c1C(=O)CC(c1ccco1)C2 (centres undefined),-1.0,-1.5,-12.4,-2.8,62.8*,81.1*
CNC(=O)CN(C1CCCCC1)S(=O)(=O)c1ccc(F)cc1,0.9,0.1,-4.9,42.4*,4.2,-2.7
COc1ccc(-c2cc(N)n(S(=O)(=O)c3c(F)c(F)c(F)c(F)c3F)n2)cc1OC,-0.2,-0.2,16.8,0.1,46.1*,32.9*
COc1ccc(-c2nnc3n2N=C(c2ccccc2)CS3)cc1OC,-0.2,-0.6,-19.3,-1.7,8.6,12.1
CN=c1oc2ccc(Cl)cc2cc1C(N)=O,9.8*,-0.9,-8.8,-2.0,15.1,-1.0
CCCC(=O)NC(c1ccco1)c1cc(Cl)c2cccnc2c1O (centres undefined),-1.3,-2.0,28.5,-5.0,28.7,5.2
COCCNC(=O)CN(C(=O)Cn1nnc2ccccc21)c1ccccc1,-0.9,-0.7,5.2,-2.5,6.8,8.7
COc1ccc2[nH]c3c(c2c1)CN(C)CC3,1.3,-0.6,15.1,102.3*,6.8,28.7*
O=c1c2ccccc2nc(SCc2cn3ccsc3n2)n1-c1ccccc1F,0.0,-1.2,18.1,9.5,11.7,43.0*
Cc1ccc(-c2nn3c(C)nnc3s2)cc1NCc1c(F)cccc1Cl,2.0,-1.5,.,0.0,44.7*,7.6
Cc1cc(=O)oc2cc(OCC(O)CN3CCN(c4ccc(F)cc4)CC3)ccc12 (centres undefined),-0.6,.,.,0.5,16.6,3.2
NC(=O)c1oc2ccc(Cl)cc2c1N,-1.2,-0.7,10.1,2.1,1.1,-2.4
Cc1cc(C(=O)Nc2sc(C)c(-c3ccc(F)cc3)c2C(N)=O)no1,1.2,-0.3,101.6*,12.1,0.5,-6.9
O=C(NC1(C(F)(F)F)NC(=O)N(CC2CCCCC2)C1=O)c1ccco1 (centres undefined),-0.9,-0.7,-3.3,-1.0,-9.7,-0.7
Cc1ccc(Cn2c(SCc3cccnc3)nc3c2c(=O)n(C)c(=O)n3C)cc1,0.4,-1.4,-10.0,29.5*,4.7,5.3
CC1=C(C(=O)Nc2ccccc2)C(c2ccc(C)o2)n2c(s/c(=C\c3ccco3)c2=O)=N1 (centres undefined),-0.2,-0.6,6.8,-0.4,28.4,41.6*
O=C(Nc1ccc(C(F)(F)F)cc1)C1CCCN1S(=O)(=O)c1cccc2cccnc12 (centres undefined),-1.2,0.3,66.0*,-1.9,-1.8,9.8
